Source: the EternaBench riboswitch data

Test system: MS2 coat protein
Experiment: apparent Kd, MS2 coat protein; higher = weaker binding; RNA-MaP array; FMN 200 µM where present
How it was run: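 Designs on Illumina sequencing-chip clusters, transcribed by stalled E. coli RNA polymerase, were exposed to SNAP-549-labelled MS2 coat protein in doubling steps from 0.7 or 1.5 nM up to 3 µM, without and then with constant ligand. The buffer held 100 mM Tris-HCl pH 7.5, 80 mM KCl, 4 mM MgCl2, BSA, DTT, yeast tRNA and Tween-20. Apparent Kd values are medians of filtered per-cluster binding-curve fits to green signal normalised to red-channel RNA signal and control-cluster median Fmax.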

[1] = designed as: OFF switch for flavin mononucleotide, no ligand
[2] = ligand present: flavin mononucleotide, designed as: OFF switch for flavin mononucleotide
[3] = designed as: ON switch for flavin mononucleotide, no ligand
[4] = ligand present: flavin mononucleotide, designed as: ON switch for flavin mononucleotide

Sequence	apparent Kd [1]	apparent Kd [2]	apparent Kd [3]	apparent Kd [4]
UGUCAAAAUGAAGGAUAUCUAAGCAUAAACCAUAGAGAAGGUCAAUAGUACAUGAGGAUCACCCAUGUUAGAAUAGAUGGGUUA	99.9 nM	155 nM	–	–
AAAUAAGUUGCAGGAUAUUAUUUUUAAUAAAUAUAAGAAGGGCAACAAACCUCACAUGAGGAUCACCCAUGUACCCAUGUAUCU	64.3 nM	35.6 nM	–	–
UAACCUCGCGUCAGGAUAUGUGAGGACUGUGACGCACAGAAGGGACAUGAGGAUCACCCAUGUGAAAGAAAUAA	26.8 nM	82.5 nM	–	–
GGACGACACAUGAACAUGAGGAUCACCCAUGUAAAUUCUCAUGAGGAUAUGGAUCCUAAUUGGAUCCAGAAGGCAUGGUCGUCC	–	–	1150 nM	380 nM
AGAGACCUCACAGGAUAUGCUGGACUUUGUCCAGCAGAAGGGUGAUAACAUGAGGAUCACCCAUGUAUGGUCUCCAAAUUUAAU	–	–	1110 nM	131 nM
CGCUACAGCCAGAAGGACAUGAGGAUCACCCAUGUAGGAUAUGGGAGACGCAGUCCAGUGUAGAGAAACUACGCUACUGUAGCG	–	–	504 nM	216 nM
AGCAUGUGAGGAUAUGCAGUUGACCGGUACGCCCAGUCAGGGCAGAAGGCACAUGAGGAUCACCCAUGUGAUAG	44.7 nM	122 nM	–	–
GCCUUAUCUGUCAGGAUAUACAAUAUUUUUUUUUUGUAGAAGGGACAUGAGGAUCACCCAUGUACAUUACAUUG	31.3 nM	71.8 nM	–	–
UCAUGCAUAGCGAUAUGAUCGAGAGAUCAUGUCGCUAAAUUUAGAAGGACAUGAGGAUCACCCAUGUAGGAUAUGGGAGCAUGG	–	–	292 nM	31.9 nM
AAGGCGCUAGCAGGAUAUGUACAUGAGGAUCACCCAUGUAAAUCUGUAUCUGGUGAAGCGCAAGUAUAGAAGGGCUAACGCUGG	4.71 nM	6.2 nM	–	–
GACUGAUUGUAGAAGGUACUUGAAUAUAUAUUUUAUCUCAUGUGACAUGAGGAUCACCCAUGUAGUAAGGAUAUACAUAUCACA	–	–	52.9 nM	42.2 nM
GAGUGUGAAUAAGGAUAUAUGAGAGAGUGAGUAAUAGAAGGUAUACAAACAUGAGACAUGAGGAUCACCCAUGUAUCACCCAUG	–	–	20.8 nM	16.1 nM
CUUUCGUGAGGAUAUCAGUAGUAAUAAAAUAAAAUUACUACUGAGAAGGCACAUGAGGAUCACCCAUGUUCCUC	25 nM	138 nM	–	–
UCGGUUACAUGAGGAUCACCCAUGUCUCGGGCCCUAUUUAGCAGAAGGCCAGCUGGGCUACGGAUGGAGGAUAUGCUUAUGGCC	–	–	147 nM	36.5 nM
UGGUGAGUCAAGAAGGACAUGAGGAUCACCCAUGUAGGAUAUUGGCGUCACGGCUCCAAUACGUACAUGUGGGACGGUCAAAGG	–	–	48.6 nM	16.5 nM
CCGGCUAAAGGAUAUGUGUGUAGCAACAUGAGGAUCACCCAUGUGAUGUCCUAGGUUAGCACAGAAGGUUACUAUU	35.6 nM	34.1 nM	–	–
UGUUAAAUUGAUCCUGCAAGUACAUGAGGAUCACCCAUGUGCUAGGAUAUCGCGCAGCUAAAGACCGAGAAGGAGCACAAUGUA	39.2 nM	97.7 nM	–	–
CCGAAUAAGCAGGAUAUCGAAUCGGAAACGAUUCGAGAAGGGUUAACAUGAGGAUCACCCAUGUUCCUUAACGG	20.3 nM	22.2 nM	–	–
CCGGUUGGCGCAGGAUAUACAUGAGGAUCACCCAUGUUGAUGAGGAUCACCCAUCAGUUUUUGUUGUAGAAGGGUGGCCCGGCC	23.1 nM	19.3 nM	–	–
GGUUGUCAUCGUCGUCCUUUCGGUACAUGAGGAUCACCCAUGUAGGAUAUGCUGCAUUCGAUGUGGCAGAAGGGCAUGUGUGUU	25.5 nM	71.5 nM	–	–
GGAAAACAUGAGGAUCACCCAUGUGAGGAUAUCGAUGUCCAAAGAAAAGUGCGGGACUCGAGAAGGCACUUGGA	52.9 nM	33.7 nM	–	–
AAUAAACAUGAGGAUCACCCAUGUAAAUGGGUACAAGGAUAUGCGAAAAGAAACAAAGAAGCAGAAGGUGUAAAGA	–	–	836 nM	1040 nM
UGGUACUACGGAGGAUAUCAUGUAAAUACAUGAGGAUCACCCAUGUCGUACGAGAGUACGGAGAUUGAGAAGGCCGUAGUACCU	–	–	25.6 nM	15.6 nM
CCUCCAUCAUGAGGAUAUGGCACCUUAUUGGUGCCAGAAGGCAUGUCUCUUGACAUGAGGAUCACCCAUGUAAUAAAUUGGAGG	–	–	1150 nM	109 nM
GUCCUUUCUGAGGAUAUUAUCUGGUUCGAUUGAUAAGAAGGCAGUACAUGAGGAUCACCCAUGUGGUUCGUUUG	115 nM	268 nM	–	–
GUACUACAUGAGGAUCACCCAUGUCAGGAUAUGUGAAUUUCAUCAAAAGAUGAAAUUUGCAGAAGGGACAGUAC	25.3 nM	33.9 nM	–	–
CGUGCUAUGUAGAAGGCAGAAAAGAUUCAGAUCUGAGGAUAUACAUGAGGAUCACCCAUGUUAUGCACCAGCACGAGAGUGCAC	6.69 nM	7.03 nM	–	–
GCAGCACUGUAGUACAUGAGGAUCACCCAUGUCGAUUGUUAUGAGGAUAUGCAUCGUAUGAAGAUGCAGAAGGCAUUGUGCUGC	–	–	5.22 nM	5.04 nM

Sequence	apparent Kd [1]	apparent Kd [2]	apparent Kd [3]	apparent Kd [4]
AGCAAGUAUACAUGAGGAUCACCCAUGUUUUUUAGGGUUAUCAGAAGGUACAUUUUGAGAUAGAGUAAGGAUAUGAAAUAUGCG	–	–	214 nM	130 nM
GCGUCAGAAUUAAUUGUGACAUACAGAAGGCAAUAGUUAAUUUCAGACAUGAGGAUCACCCAUGUUGAGGAUAUGUAGAGAAUC	11.8 nM	10.5 nM	–	–
UGGUACAUGGGAGGAUAUCAUGUGGACACAUGAGGAUCACCCAUGUCGAUGGAGACAUCGGAGAUUGAGAAGGCCCAUGUACCU	–	–	390 nM	12.7 nM
AGCCUACAUGAGGAUCACCCAUGUCAGGAUAUCUCGCGGCGCGUCAAGUUCACGCCGCAGAGAAGGGACUCGGG	47.9 nM	47.3 nM	–	–
GAGUGCUGAGGAUAUACAUGAGGAUCACCCAUGUGCUUCAGCUAGGAGACUAGCAUUGGUAGAAGGUAGUACUC	11.7 nM	15.4 nM	–	–
GAACUGAAGCAUAGCUUUAGUCGUACAUGAGGAUCACCCAUGUAGGAUAUGGUAGGCAUCGCUUACUAGAAGGAUAGAGUGAUC	172 nM	87.1 nM	–	–
UAGAAGUCAGGAUAUCCUGCUCGUCACUUGCGUGAUGAGUAGGAGAAGGGACAUGAGGAUCACCCAUGUAAAGC	61.1 nM	49.5 nM	–	–
ACUUGUAAGCAGAAGGCAGUCAUUAUAUUCAUCAUGUAGACAUGAGGAUCACCCAUGUAUAGUACUGAGGAUAUGCAUCGAUAG	6.75 nM	10.3 nM	–	–
GUCAGCUCGUGAGGAUAUACAACACUGCUUCGGCAGUGUAAUUUCCUCACAUGAGGAUCACCCAUGUAGAAGGCACGAGCUGAU	12.7 nM	242 nM	–	–
AAUUCGUCAGGAUAUGCAUGUAGUUGCUACAUUUCGCCGUUGCAGAAGGGACAUGAGGAUCACCCAUGUAAGUC	33.1 nM	34.2 nM	–	–
AUAUAUAUAUAAGGAUAUGUAUAUCCAACAUGAGGAUCACCCAUGUUGAGGAUCACCCAUGUAAAGCAGAAGGUAUAUAUAUAU	–	–	29.1 nM	18 nM
GGUGCCAUGUAGAAGGCAGAUCUGAUUCAGAUCUGAGGAUAUACAUGAGGAUCACCCAUGUAAAGGCACCUCACGAGAGUGCAA	10.5 nM	34.6 nM	–	–
CUAUUGUGAGGAUAUCAGUAGUAAUACAAUAGUAUUACUACUGAGAAGGCACAUGAGGAUCACCCAUGUUCCUU	14.1 nM	32.8 nM	–	–
GUGGUCAGACAUGAGGAUCACCCAUGUGGAAUAAAUAACACACAGGAUAUCCAAUAUAAAAUAUAGGAGAAGGGUGGAUUGGUG	–	–	253 nM	181 nM
UUUAUAUUCAGAGGAUAUUAAAGUAGUAUAAUAUAAGAAGGCUGUUUGUUUUGUAAAUUUAUUCUACAUGAGGAUCACCCAUGU	–	–	19.5 nM	15.7 nM
AUAUAUGCUAACAUGAGGAUCACCCAUGUGUUAUACUUAAUAUAGGAUAUGUUUAUACUUUUUGGGCAGAAGGAUGGCAUAUAU	–	–	26.1 nM	21.8 nM
CCUCUACAUGAGGAUCACCCAUGUGAGGAUAUAAGAUUGCGAAUUCCGCACUACGGUCUUAGAAGGCGCGUGGA	16.4 nM	30.5 nM	–	–
ACAUGAUAUGUAGGAUAUCACAUUAAUUGAUUAAUAUUUCUAUAUAGAAUUUGAGAAGGACAUUUACAUGAGGAUCACCCAUGU	10.3 nM	10.3 nM	–	–
GCCUUACAUGAGGAUCACCCAUGUGAGGAUAUUAACAGCUGCACUACUGAAGCGGCUGUAAGAAGGCACGUGGU	30.5 nM	37.8 nM	–	–
GGUACCAUCGCAGGAUAUGGUAUCCUUUGGGUACCAGAAGGGUGAUAACAUGAGGAUCACCCAUGUGGUACCGGGCGUGAGCCC	–	–	29 nM	970 nM
GGACGUCAGAUUAACAUGAGGAUCACCCAUGUCUUUUGACAUGAGGAUAUCCAUCCUAAUUGGAUGGAGAAGGCAUGGACGUCC	–	–	975 nM	189 nM
GCUCUAUGCUAGAAGGCGUGAAACAUGAGGAUCACCCAUGUCAGAGAUAUGAGGAUAUGGCAUAGAGCAAAAGACGGAAACGUC	–	–	18.7 nM	5.25 nM
AAUAUAGAGCUGGACUCAAAAUAAACAUGAGGAUCACCCAUGUAGGAUAUCAGCACGAUAAGUGCUGAGAAGGACAUCCAGCUC	15.4 nM	14.2 nM	–	–
CGCGAACAGUUUAACAUGAGGAUCACCCAUGUGGACUCAUGGUAGGAUAUCGGGAAGGAGGAAACCGAGAAGGGCUGGUGAGCC	–	–	583 nM	419 nM
GGUUGACAAAGUCAACCAUUACGAACAUGAGGAUCACCCAUGUAGGAUAUGCUACUCAAAGAGUAGCAGAAGGACAUGUGUCUU	30.1 nM	147 nM	–	–
UUGGACGUCGUAGGAUAUGUAGGAUAUUCCGACAUGAGGAUCACCCAUGUUGACAUGGAAGAAGGACAGAAGGACGAUGUCCAU	–	–	4.14 nM	3.48 nM
GAGAAGUCAGGAUAUGCAUGGCGGGACUUGCGUCGUGGCGUGCAGAAGGGACAUGAGGAUCACCCAUGUGGAGG	169 nM	243 nM	–	–
